Calls of active or inactive are those of the source. No cut-off for these calls is given here.
Tests used:
Assay type in all cases: functional, organism-based
Plasmodium falciparum [1] = test: Antimalarial activity against Plasmodium falciparum Dd2
Procedure, shortened: (§1)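 P. falciparum clones kept in modified candle jars; triplicate wells holding 100 µl culture (2% hematocrit, 1% parasitemia) plus 100 µl drug dilution or control. Growth read by tritiated hypoxanthine incorporation, media and vehicle controls on each plate. Experiments repeated at least twice; EC50 derived from pooled data of all experiments.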

Plasmodium falciparum [2] = test: Antimalarial activity against Plasmodium falciparum D10; procedure, shortened: as §1
Plasmodium falciparum [3] = test: Antimalarial activity against Plasmodium falciparum FAC8; procedure, shortened: as §1

Structure (SMILES) | EC50 (Plasmodium falciparum [1]) [nM] | EC50 (Plasmodium falciparum [2]) [nM] | EC50 (Plasmodium falciparum [3]) [nM] | Activity (Plasmodium falciparum [1])
CCN(CC)CCCC(C)Nc1ccnc2cc(Cl)ccc12 (stereo not drawn) [CHLOROQUINE] | 55 | – | – | –
O[C@@H](c1cc(C(F)(F)F)nc2c(C(F)(F)F)cccc12)[C@H]1CCCCN1 [MEFLOQUINE] | 60 | 64 | 23 | –
CC(C)c1nc(CN(C)C(=O)N[C@H](C(=O)N[C@@H](Cc2ccccc2)C[C@H](O)[C@H](Cc2ccccc2)NC(=O)OCc2cncs2)C(C)C)cs1 [RITONAVIR] | 850 | 1100 | 7000 | –

Continued, in another order:

EC50 (Plasmodium falciparum [1]) [nM] | EC50 (Plasmodium falciparum [2]) [nM] | Structure (SMILES) | EC50 (Plasmodium falciparum [3]) [nM] | Activity (Plasmodium falciparum [1])
2900 | – | CC(C)C[C@H](NC(=O)[C@H]1O[C@@H]1C(=O)O)C(=O)NCCCCN=C(N)N [E-64] | – | –
– | 14000 | CC(C)CC(=O)N[C@H](C(=O)N[C@H](C(=O)N[C@@H](CC(C)C)[C@@H](O)CC(=O)N[C@@H](C)C(=O)N[C@@H](CC(C)C)[C@@H](O)CC(=O)O)C(C)C)C(C)C [PEPSTATIN] | – | inactive
960 | 5500 | CC(C)(C)NC(=O)[C@@H]1C[C@@H]2CCCC[C@@H]2CN1C[C@@H](O)[C@H](Cc1ccccc1)NC(=O)[C@H](CC(N)=O)NC(=O)c1ccc2ccccc2n1 [SAQUINAVIR] | – | –
5100 | – | CC(C)C[C@H](NC(=O)[C@@H](O)[C@H](N)Cc1ccccc1)C(=O)O [UBENIMEX] | – | –

Source: ChEMBL document CHEMBL1142162, “Synergistic interactions of the antiretroviral protease inhibitors saquinavir and ritonavir with chloroquine and mefloquine against Plasmodium falciparum in vitro” (Antimicrob Agents Chemother, 2007)
